# Hits are enriched below; roughly 2.9% of the tested compounds scored in any of these assays.
# E coli RNAP – inhibitors of Escherichia coli RNA polymerase; actives 0.2% (n = 62,000); inhibition, %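 (tested at 10 µM)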; AID 559; E. coli RNA polymerase, fluorescence transcription assay; in the data active = inhibition above about 20%;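 note: 0% = enzyme without compound and 100% = no enzyme blank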
# tolC growth inh – E. coli tolC mutant growth inhibition; actives 2.2% (n = 65,000); growth inhibition, % at 10 µM (by protocol); AID 573; E. coli BW25113 tolC mutant growth, OD615;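 active = growth inhibition at or above a cutoff equal to the mean over every tested compound plus 3 SD, cut at about 60% in these data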;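 note: growth measured after 20 h incubation at 37 °C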
#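 test system = E. coli BW25113 ΔtolC::kan bacteria | medium = LB with kanamycin 50 µg/mL | signal = OD at 615 nm | schedule = 37 °C, 20 h exposure | evaluation = % inhibition of E. coli growth | compound dosing = one dose of 10 µM final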
# BAP1 inh – inhibitors of human BAP1 deubiquitinase. Q92560. recombinant BAP1, Ub-AMC hydrolysis fluorescence kinetic; active compounds read low. calls only at 20 µM. actives 0.48% (n = 72,000);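 active = activity remaining at or below 50% of control, provided the compound also passes the data quality filters; inactive = the rest, including low values that fail the filters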;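 note: 100% = DMSO wells rate and 0% = substrate alone blank rate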
# Cdc25B inh – inhibitors of human Cdc25B phosphatase; AID 368; actives 0.1% (n = 65,000); P30305; recombinant Cdc25B, OMFP fluorescence Ex485/Em525; inhibition, %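 (compounds tested at 10 µM final in the well)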; in the data active = inhibition above about 50%
# Hsp90 inh – displaces geldanamycin probe from tumor Hsp90 | AID 429 | inhibition, % at 30 µM | actives 0.35% (n = 64,000) | P07900 | NCI-N417 lysate Hsp90, Cy3B-geldanamycin FP displacement;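 active = inhibition above 50%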;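 note: 0% = tracer plus lysate wells and 100% = tracer alone without lysate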
# DUSP1 inh – inhibitors of human MKP-1 phosphatase. P28562. recombinant MKP-1, OMFP hydrolysis fluorescence. inhibition, %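 (compounds tested at a single concentration somewhere between 10 and 100 µM)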. actives 0.15% (n = 65,000). AID 374;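 active = inhibition above about 50%, limit read from the data; inconclusive = inhibition over screen mean plus 3 SD, below that limit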;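 note: 0% = DMSO max control wells and 100% = wells with enzyme stopped by NaOH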
# Target sequence (P28562 whole entry, looked up): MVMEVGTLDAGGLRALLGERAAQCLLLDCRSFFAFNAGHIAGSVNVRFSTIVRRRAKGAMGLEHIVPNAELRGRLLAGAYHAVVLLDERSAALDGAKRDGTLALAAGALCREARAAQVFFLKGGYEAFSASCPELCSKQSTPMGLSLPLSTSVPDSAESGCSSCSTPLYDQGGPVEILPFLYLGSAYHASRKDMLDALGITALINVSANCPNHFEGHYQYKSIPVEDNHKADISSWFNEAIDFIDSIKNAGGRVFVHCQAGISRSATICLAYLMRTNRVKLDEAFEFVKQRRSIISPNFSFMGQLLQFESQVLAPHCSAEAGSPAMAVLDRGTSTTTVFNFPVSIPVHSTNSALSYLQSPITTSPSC
# Numbers without * were called inactive; i = inactive; ? = inconclusive; nt = no result shown; + = active, no number.
SMILES,E coli RNAP,tolC growth inh,BAP1 inh,Cdc25B inh,Hsp90 inh,DUSP1 inh
COC(=O)c1c(NC(=O)CCc2ccc(C)o2)sc(C)c1C,-3,61*,nt,-15,-13,-1
Cc1ccc(S(=O)(=O)N(Cc2ccccc2)Cc2ccco2)cc1,8,64*,i,-3,-5,6
COc1ccc(C2CC(C(F)(F)F)n3nc(C(=O)NCc4cccs4)c(Cl)c3N2)cc1OC (stereo not drawn),nt,nt,i,nt,nt,nt
CC1CCC(C(C)C)C(OC(=O)COC(=O)c2ccc(=O)[nH]c2)C1 (stereo not drawn),12,63*,i,-4,-1,12
CCOc1ccc(NC(=O)c2ccccc2C(=O)O)cc1,nt,nt,i,nt,nt,nt
CC1(C)C(=O)OC(c2cc(Br)ccc2O)C(C)(C)C1=O (stereo not drawn),6,63*,i,-3,-3,0
CCCc1ccc(OCc2ccc(C(=O)N3CCN(c4ccccn4)CC3)o2)c(OC)c1,7,100*,i,-21,-1,12
Cc1cccc(OCc2nc(C#N)c(NCc3ccc4c(c3)OCO4)o2)c1,6,79*,i,-7,-7,3
Oc1ccc(N=Cc2ccc(O)c(O)c2)cc1,9,-9,i,5,93*,-2
O=S(=O)(Nc1nc2ccccc2nc1NCc1ccco1)c1ccccc1,8,71*,nt,-5,-3,-3
COc1cccc(-c2cc(C(F)(F)F)nc(N3CCOCC3)n2)c1,4,68*,nt,-18,nt,5
CCN(CCCNC(=O)c1[nH]c(C)c(C(C)=O)c1C)c1cccc(C)c1,3,98*,i,8,-9,8
CCOC(=O)c1cnn(-c2nc3sc4c(c3c(=O)[nH]2)CCCC4)c1N,1,94*,nt,-7,-5,22
CCCCN(CCCC)C(=O)CSc1nnc(-c2cc(OC)c(OC)c(OC)c2)o1,8,71*,i,-5,0,11
Cc1cc(Cl)ccc1OCCCC(=O)Nc1cccc2ccccc12,nt,nt,i,nt,nt,nt
CCOc1ccc(S(=O)(=O)Nc2ccccc2C(=O)NCc2ccco2)cc1,7,33,nt,-11,-2,12
CC(=O)c1ccc(C(=O)Nc2ccc(-c3ccc(NC(=O)c4ccc(C(C)=O)cc4)c(C)c3)cc2C)cc1,nt,nt,i,nt,nt,nt
COc1ccc(CNCCC2(c3ccc(F)cc3)CCOC(C)(C)C2)cc1OC (stereo not drawn),nt,nt,i,nt,nt,nt
CC12CN3CC(C)(CN(C1)C3c1cc(Br)ccc1O)C2=O (stereo not drawn),5,-5,i,-2,-4,-10
O=c1oc2c3c4c(cc2s1)CCCN4CCC3,3,29,i,16,69*,2
O=C(c1ccc(Br)cc1)c1coc2ccccc2c1=O,nt,nt,i,nt,nt,nt
CCOc1ccc(OCc2ccc(C(=O)N3CCCC3)o2)cc1,3,24,i,-14,-2,2
C=CCn1cnc2c(c1=O)c1nc3ccccc3nc1n2/N=C/c1cc(OC)c(OC)c(OC)c1,13,77*,i,-3,-3,-42
CCOC(=O)Cc1c(C)nc2c(-c3cccc(Br)c3)c[nH]n2c1=O,-1,100*,nt,8,2,36
COc1cccc(-n2nc(C(=O)Nc3ccc4c(c3)OCO4)c3ccccc3c2=O)c1,4,15,i,-6,-2,1
SMILES,E coli RNAP,tolC growth inh,BAP1 inh,Cdc25B inh,Hsp90 inh,DUSP1 inh
O=C1CC(Cc2ccccc2)C(=O)N1Cc1ccco1 (stereo not drawn),1,-9,i,3,-3,15
CC1(C)C(=O)C2(CCCCC2)C(=O)OC1c1ccc(F)cc1 (stereo not drawn),nt,nt,i,nt,nt,nt
CCn1c(C(=O)N2CCC(Cc3ccccc3)CC2)cc2sccc21,2,80*,i,-2,2,-1
CCOC(=O)c1c(C)[nH]c(C(=O)Cn2nnc(-c3ccccc3Cl)n2)c1C,6,-9,nt,1,0,23
CCN(C1CCCCC1)S(=O)(=O)c1ccc(OC)c(C)c1,11,92*,i,-10,-1,-6
COc1cccc(OC)c1OCCCc1c(C)n[nH]c1C,3,13,i,13,-1,-9
COc1ccc(/C(O)=C2\C(=O)C(=O)N(CC3CCCO3)C2c2cc(OC)ccc2OC)cc1 (stereo not drawn),9,100*,i,-4,0,-17
O=C(Nc1ccc(Br)cc1)c1sc2ccccc2c1Cl,nt,nt,i,nt,nt,nt
O=C(COc1ccccc1)Nc1nnc(-c2ccc(Cl)s2)o1,3,96*,i,1,0,3
COc1ccc(S(=O)(=O)N(Cc2cccs2)C2CCCC2)cc1,-5,66*,i,-3,-2,23
CCC(Sc1nc(-c2ccccc2)cc(-c2ccccc2)n1)C(=O)Nc1nnc(C)s1 (stereo not drawn),nt,nt,i,nt,nt,nt
Cc1cccc(NC(=O)CSc2nnc(-c3cc(C)n(-c4ccccc4)c3C)o2)c1C,7,63*,i,-4,-8,2
O=C(Nc1ncc([N+](=O)[O-])s1)c1ccccc1F,nt,nt,i,nt,nt,nt
CC(C)CCNCC(O)Cn1c2ccc(Cl)cc2c2cc(Cl)ccc21 (stereo not drawn),nt,nt,i,nt,nt,nt
COc1cccc(OC)c1C(=O)Nc1sc2c(c1C#N)CCCCC2,nt,nt,i,nt,nt,nt
O=C(c1ccc(COc2ccccc2Br)o1)N1CCCCCC1,9,61*,i,-21,-6,6
Cc1ccc(S(=O)(=O)c2nc(Nc3nccs3)sc2Cl)cc1,7,98*,i,3,0,10
O=C(Nc1nnc(COc2ccc(F)cc2)s1)c1ccc([N+](=O)[O-])cc1,nt,nt,i,nt,nt,nt
Cc1nn(-c2ccccc2)c2sc(C(=O)OCN3C(=O)c4ccccc4C3=O)cc12,7,1,+,-2,-1,4
Cc1ccccc1-c1coc2cc(O)ccc2c1=O,1,11,nt,-7,-7,5
COc1ccc(OC)c(/C=N/c2oc(-c3ccco3)c(-c3ccco3)c2C#N)c1,12,12,i,8,55*,-4
CCOCCOC(=O)C1=C(C)NC(=O)NC1c1ccc(OC)cc1 (stereo not drawn),nt,nt,i,nt,nt,nt
Oc1ccc(Br)cc1-c1nc2cnccn2c1NC1CCCC1,4,97*,nt,0,nt,12
CC1=C(C(=O)Nc2ccc(C)cc2)C(c2ccc(Br)cc2)n2ncnc2N1 (stereo not drawn),nt,nt,i,nt,nt,nt
CC1CC(N(C(=O)c2ccco2)c2ccccc2)c2ccccc2N1 (stereo not drawn),-1,68*,i,-18,1,0
Cc1c(C(=O)NCc2ccc3c(c2)OCO3)oc2ccccc12,-7,36,i,0,-1,7
N#CCSc1n[nH]c2nc3c(c(=O)n12)C1(CCCC1)Cc1ccccc1-3,-6,98*,nt,-5,nt,30
COc1cccc2sc(=NC(=O)C3CCCCC3)n(C)c12,nt,nt,i,nt,nt,nt
COc1cc(C2Nc3ccccc3NC3=C2C(=O)CC(c2ccccc2)C3)ccc1O (stereo not drawn),nt,nt,i,nt,nt,nt
COC(=O)c1sc(N2C(=O)C(O)=C(C(=O)c3ccc(C)o3)C2c2ccc(F)cc2)nc1C (stereo not drawn),5,65*,i,4,-8,35

# Assay outcomes: PubChem BioAssay, several laboratories
